Compound activity from PubChem.
PPC-1+TRAIL kill: PPC-1 cancer cell killing with TRAIL present | PPC-1 cells + TRAIL, ATPLite viability luminescence | cell killing (% activity), % at 4 µM or 5 µM | actives 0.41% (n = 220,000);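 active = cell killing above 50% in the first pass at 4 µM, then a duplicate retest at 5 µM averaging 50% or more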;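 note: plate controls were cells with TRAIL plus DMSO for no effect and medium-only wells lacking cells for full effect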
C8 TRAIL sens: caspase-8 TRAIL sensitization | AID 624354 | NB7+C8 cells + TRAIL, ATPlite viability luminescence | actives 1% (n = 360,000) | inhibition (viability loss, TRAIL sensitization), % at 10 µM;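 active = compounds causing at least 50% loss of cell viability in the single-dose screen, relative to plate controls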
FLuc inhib CS: inhibits firefly luciferase, flagging false hits in luciferase inhibition screens. ATPLite firefly luciferase biochemical luminescence, 10 min. inhibition, % at 10 µM. actives 1.5% (n = 200,000). AID 1006;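 active = inhibition above about 50% when tested at 10 µM, limit read from the data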
Target sequence (P08659 whole entry, looked up): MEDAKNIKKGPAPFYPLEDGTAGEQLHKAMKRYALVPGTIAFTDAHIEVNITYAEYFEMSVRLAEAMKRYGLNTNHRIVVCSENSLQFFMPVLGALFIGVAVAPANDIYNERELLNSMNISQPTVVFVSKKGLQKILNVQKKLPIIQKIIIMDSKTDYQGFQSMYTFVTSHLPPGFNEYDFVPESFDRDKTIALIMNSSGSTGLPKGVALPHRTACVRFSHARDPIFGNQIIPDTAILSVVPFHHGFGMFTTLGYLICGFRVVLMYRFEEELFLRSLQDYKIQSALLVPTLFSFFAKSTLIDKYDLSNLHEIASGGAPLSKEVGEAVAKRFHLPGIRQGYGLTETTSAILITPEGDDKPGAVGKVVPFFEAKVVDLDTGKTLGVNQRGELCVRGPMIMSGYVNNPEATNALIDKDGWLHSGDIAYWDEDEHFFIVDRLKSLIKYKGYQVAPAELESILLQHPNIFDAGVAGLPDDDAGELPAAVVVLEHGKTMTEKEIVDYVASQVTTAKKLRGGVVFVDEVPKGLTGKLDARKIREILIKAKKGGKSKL
FLuc act counter: firefly luciferase counter-screen for stimulation assays | P08659 | ATPlite luciferase biochemical, luminescence, 10 min; 0 = ATP-free wells, 1 = DMSO control | activation factor at 10 µM | 200,000 tested, under 10 active | AID 1027;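 active = luciferase activation factor, scaled between plate controls, of at least 2 with compound at 10 µM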
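Material: luciferase plus luciferin reagent, cell-free. Medium: PBS buffer for ATP. Also added: ATP substrate, dispensed from a 10.24 µM working solution in PBS. Doses: test compounds dosed from 2 mM stocks in 100% DMSO. Incubation: 10 min post-reagent at room temperature. Technique: light output (luminescence). Read-out basis: luminescence gain marking luciferase activators.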
* = called active by the depositor; x = no result given. Shown are actives, neighbours in structure and some others; about 1.6% of the full set was active somewhere.

SMILES	PPC-1+TRAIL kill	C8 TRAIL sens	FLuc inhib CS	FLuc act counter
Cc1cccnc1NC(=O)c1sc2ccccc2c1Cl	x	54*	x	x
Cc1ccc(/C=C/c2nnc(-c3cccs3)o2)cc1	16	21	51*	0.5
O=C(NCCc1ccccn1)c1c(-c2ccsc2)sc2ccccc12	x	10	x	x
COc1cccc(N/C=C/C(=O)c2ccc(Cl)cc2)c1	53*	53*	83*	0.2
O=C(NCc1cccnc1)c1ccccc1-c1nc(-c2ccccc2)no1	8	0	10	0.9
CCCCc1ccc(-c2ccc(C)cc2O)nc1	34	43	75*	0.2
CC(=O)c1sc(N/N=C\c2ccccc2O)nc1C	x	35	68*	0.3
CCC(OC(=O)c1ccc(S(C)(=O)=O)c([N+](=O)[O-])c1)C(=O)NC1C2CC3CC(C2)CC1C3 (configuration not stated)	x	74*	x	x
COc1ccc(C(C(=O)Nc2c(C)cccc2C)N2CCN(C)CC2)cc1 (configuration not stated)	x	6	x	x
O=C(Nc1ccc2nc3n(c(=O)c2c1)CCCCC3)c1c(F)ccc([N+](=O)[O-])c1F	x	68*	x	x
Cc1cc(-c2ccc(N3CCOCC3)cc2)nc2ccccc12	30	65*	71*	0.3
N/C(CS(=O)(=O)c1ccccn1)=N\OC(=O)c1ccc(Cl)cc1	0	19	x	x
COC(=O)c1ccccc1NC(=O)c1cc(-c2ccc(O)cc2)on1	-7	51*	-10	1.1
O=C(CSc1ncnc2ccccc12)NCc1ccco1	19	-10	-10	1.1
O=C1COc2ccc(C(=O)CSc3nnc(NCc4ccccc4)s3)cc2N1	8	6	x	x
CCc1ccc(-c2nc(CCl)cs2)cc1	-7	15	65*	0.4
CC(C)N1CCN(Cc2nc3c(s2)CCCC3)CC1CCO (configuration not stated)	5	-20	-7	1.1
COc1ccc(NS(=O)(=O)c2ccc(N/N=C/c3ccc(N4CCOCC4)cc3)c([N+](=O)[O-])c2)cc1	6	-2	3	1
Cc1ccc([N+](=O)[O-])cc1N=Nc1c(C)[nH]n(C(N)=S)c1=O	x	-19	x	x
O=C(Nc1ccc2c(c1)OCCO2)c1c(F)cccc1F	18	2	40	0.6
FC(F)(F)c1cnc(-c2cnc(-c3ccncc3)nc2)c(Cl)c1	13	16	13	0.9
COc1cc(-c2nc(-c3ccc(NC(=O)c4ccc5c(c4)OCO5)cc3)no2)cc(OC)c1OC	16	59*	4	1
c1ccc(Nc2nnc(-c3cccnc3)s2)cc1	x	53*	x	x
CCc1cc(C(=O)NNC(=S)Nc2cccc(C)c2)cs1	13	14	51*	0.5
C/C(=N/OCc1ccc(Br)cc1)c1ccccn1	6	24	45	0.5
SMILES	PPC-1+TRAIL kill	C8 TRAIL sens	FLuc inhib CS	FLuc act counter
O=C(NCc1ccccc1F)C1CCCN(S(=O)(=O)c2ccc(-n3cnnn3)cc2)C1 (configuration not stated)	x	6	x	x
CC1(C)CC(=O)C=C(c2ccccc2-c2ccc3cc[nH]c3c2)C1=O	x	-18	x	x
CCOC(=O)/C=C1/SCC(=O)N1CC(=O)Nc1cccc(F)c1	x	-34	x	x
O=C(CN1CCN(C(=O)c2cccc(S(=O)(=O)N3CCCC3)c2)CC1)Nc1ccc(F)cc1	x	-3	x	x
Cc1ccccc1C(=O)O/N=C(\N)c1ccncc1	13	52*	69*	0.3
Cc1cc(/C(N)=N/OC(=O)c2ccccc2Cl)no1	37	61*	x	x
COc1ccc(/C=N/NC(=O)c2ccc(COc3cccc4cccnc34)cc2)cc1O	0	0	x	x
Cc1ccc2nc(-c3cc(-c4ccccc4)no3)cn2c1	33	57*	x	x
COc1ccc(Oc2c(Cl)cnn(-c3ccc(F)cc3)c2=O)cc1	7	87*	0	1
CC(=O)/C(=C\N(C)C)Sc1ccc(Cl)cc1	5	0	x	x
Cc1ccc(C(=O)Nc2sc3c(c2C#N)CCCCC3)cc1C	13	6	1	1
O=C(NNc1c2ccccc2nc2ccccc12)c1ccccc1O	16	0	8	0.9
O=C(/C=C/c1ccccc1)NCCc1nc2ccccc2[nH]1	-4	-31	x	x
Cc1c(C)n(C)c2ccc(C(=O)NCCCN(C)C3CCCCC3)cc12	x	2	x	x
COc1ccc(C(=O)COC(=O)c2ccco2)cc1	24	-6	72*	0.3
COc1ccccc1NS(=O)(=O)c1cccc(NC(=O)c2sc3ccccc3c2Cl)c1	25	12	2	1
COc1ccc(OC)c(N/C(C)=C/C(=O)c2ccccc2)c1	44	45	76*	0.2
COc1ccccc1N1CCN(CC(O)COc2ccc(S(=O)(=O)N3CCOCC3)cc2)CC1 (configuration not stated)	16	-14	-9	1.1
Nc1ccc2cc3[nH]c4cc(N)ccc4c3nc2c1	x	63*	x	x
O=C(NCCc1ccccc1)c1ccc2c(c1)OCCCO2	x	92*	x	x
CC(Oc1ccccc1)C(=O)N1CCN(c2ccc(N3CCOCC3)nn2)CC1 (configuration not stated)	x	5	x	x
COCC(=O)N(C)C[C@H]1N[C@@](Cc2ccccc2)(C(=O)OC)[C@H]2C(=O)N(C)C(=O)[C@@H]12	x	-2	x	x
CCCc1ccc(C(=O)O/N=C(\N)c2ccccn2)cc1	x	89*	x	x
COc1ccc(-c2cc3nc4n(c(=O)c3s2)CCC4)cc1	-11	71*	84*	0.2
COc1ccc(-c2cn3ccccc3n2)cc1OC	31	60*	77*	0.2
SMILES	PPC-1+TRAIL kill	C8 TRAIL sens	FLuc inhib CS	FLuc act counter
COc1ccc(C2(C)CC(C)(C)Nc3ccccc32)cc1 (configuration not stated)	x	2	x	x
CCCS(=O)(=O)NC(=O)C1(C)CCN(C(=O)c2ccccc2OC)C1 (configuration not stated)	x	-14	x	x
CCc1nc2ccccc2c(C(=O)OCC(=O)Nc2ccc(S(=O)(=O)N3CCOCC3)cc2)c1C	-1	13	-10	1.1
O=C(Nc1ccc(-c2cn3ccccc3n2)cc1)c1cccs1	46	52*	73*	0.3
O=C(CN1CCCCC1)NC(=O)NC1CCCC1	26	-3	0	1
COc1c(O)cc2oc(-c3ccc(O)cc3)cc(=O)c2c1O	36	39	x	x
CCc1nnc(NC(=O)c2sc3nc4c(cc3c2N)CCCCC4)s1	49	36	68*	0.3
Cc1csc(NC(=O)c2ccc(OCC3CCCO3)cc2)n1 (configuration not stated)	32	54*	74*	0.3
Cc1nc2cc(NC(=O)c3ccc(Br)s3)ccc2s1	x	63*	x	x
COc1cc2[nH]c(-c3ccc(C)cc3)cc(=O)c2cc1OC	11	-10	27	0.7
CC(C)CC(=O)/C(=C/c1ccc(N(C)C)cc1)n1cncn1	x	-17	x	x
COc1cc(/C=N/Nc2cccc3cccnc23)cc(OC)c1O	15	43	86*	0.1
CCCCC(=O)Nc1ccccc1C(=O)OCC(=O)c1ccc2c(c1)OCCO2	25	10	66*	0.3
O=C(CCl)Nc1ccccc1C(=O)Nc1ccc2c(c1)OCO2	44	50*	x	x
